The record followed here is ChEMBL document CHEMBL1811909, “Synthesis and antiproliferative activity of novel 2-aryl-4-benzoyl-imidazole derivatives targeting tubulin polymerization” (Bioorg Med Chem, 2011).

The species entered for data set [1] is Bos taurus. The data set is described as follows: Inhibition of bovine brain tubulin polymerization after 15 mins by spectrophotometric analysis. The essentials: (§1)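 Bovine brain tubulin (>97% pure, 0.4 mg per assay) mixed with compound at 5, 10 or 20 µM, with 5% DMSO as vehicle control. Buffer: 80 mM PIPES, 2.0 mM MgCl2, 0.5 mM EGTA, 1 mM GTP, pH 6.9. Polymerization followed at 37 °C as absorbance at 340 nm, read every minute for 15 min.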

A further data set deals with A-375. The data set is described as follows: Antiproliferative activity against human A375 cells after 48 hrs by sulforhodamine B assay. It is filed as functional, cell-based. To be noted: A-375, 48 h. A general note: Sulforhodamine B stains cellular protein and so reports cell mass.
The subject of data set [2] is DU-145. In words: Antiproliferative activity against human paclitaxel-resistant DU145 cells by sulforhodamine B assay. It is filed as functional, cell-based. In a few lines:
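Prostate cancer cells grown in RPMI 1640 with 10% FBS at 37 °C, 5% CO2. Seeded at 1000–5000 cells/well depending on growth rate and exposed to a concentration series for 96 h, in three to five replicates. Cells fixed with 10% TCA and stained with 0.4% SRB, absorbance read at 540 nm.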

Data set [3] has as its system MDA-MB-435. The data set is described as follows: Antiproliferative activity against human MDA-MB-435 cells expressing LCC6MDR1 by sulforhodamine B assay. It is filed as functional, cell-based.
The next data set concerns PPC-1. The data set is described as follows: Antiproliferative activity against human PPC1 cells after 96 hrs by sulforhodamine B assay. It is filed as functional, cell-based. To be noted: PPC-1, 96 h.
For data set [4], the system named is DU-145. In words: Antiproliferative activity against human DU145 cells after 96 hrs by sulforhodamine B assay. Format: functional, cell-based. Particulars: DU-145, 96 h.
For data set [5], the system named is MDA-MB-435. In words: Antiproliferative activity against human MDA-MB-435 cells by sulforhodamine B assay. Format: functional, cell-based.
In data set [6] the test system is PC-3. In words: Resistance index, ratio of IC50 for human paclitaxel-resistant PC3 cells to IC50 for human PC3 cells. It is filed as functional. In a few lines: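 Ratio of SRB-assay IC50 values, paclitaxel-resistant PC-3-TxR over parental PC-3. Both lines grown in RPMI 1640 with 10% FBS and treated for 96 h, in three to five replicates. IC50 taken from absorbance at 540 nm by nonlinear regression.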

The nature of data set [7]: Antiproliferative activity against human WM164 cells after 48 hrs by sulforhodamine B assay. Format: functional, cell-based. To be noted: WM164, 48 h.
Data set [8] deals with PC-3. The data set is described as follows: Antiproliferative activity against human PC3 cells after 96 hrs by sulforhodamine B assay. It is filed as functional, cell-based. To be noted: PC-3, 96 h.
For data set [9], the system named is PC-3. The data set is described as follows: Antiproliferative activity against human PC3 cells by sulforhodamine B assay. It is filed as functional, cell-based. The essentials:
(§2)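 Prostate cancer cells grown in RPMI 1640 with 10% FBS at 37 °C, 5% CO2. Cells (1000–5000/well, by growth rate) were exposed to a range of concentrations for 96 h, in three to five replicates. Growth was read by SRB: TCA fixation, 0.4% SRB stain, absorbance at 540 nm.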

Another data set relates to LNCaP. The data set is described as follows: Antiproliferative activity against human LNCAP cells after 96 hrs by sulforhodamine B assay. Format: functional, cell-based.
In data set [10] the test system is PC-3. The data set is described as follows: Antiproliferative activity against human paclitaxel-resistant PC3 cells by sulforhodamine B assay. Format: functional, cell-based. The essentials:
as §2

In data set [11] the test system is MDA-MB-435. The data set is described as follows: Resistance index, ratio of IC50 for human MDA-MB-435 cells expressing LCC6MDR1 to IC50 for human MDA-MB-435 cells. Format: functional.
Data set [12] relates to DU-145. In words: Antiproliferative activity against human DU145 cells by sulforhodamine B assay. Format: functional, cell-based.
Data set [13] relates to DU-145. The data set is described as follows: Resistance index, ratio of IC50 for human paclitaxel-resistant DU145 cells to IC50 for human DU145 cells. Format: functional. The essentials:
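Ratio of SRB-assay IC50 values, paclitaxel-resistant DU145-TxR over parental DU145. Both lines grown in RPMI 1640 with 10% FBS and exposed to the compound for 96 h, in three to five replicates. Absorbance read at 540 nm after TCA fixation and SRB staining.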

Data set [14] is filed under the species Bos taurus. The data set is described as follows: Inhibition of bovine brain tubulin polymerization at 10 to 20 uM after 15 mins by spectrophotometric analysis. The essentials:
as §1

For data set [15], the system named is Liver microsomes. The data set is described as follows: Metabolic stability of the compound in human liver microsomes at […] up to 90 mins by LC-MS analysis. It is filed as ADME, Microsome. The essentials:
(§3)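 Aliquots were drawn at 5, 10, 20, 30, 60 and 90 min and quenched in acetonitrile containing internal standard. After centrifugation, supernatants were measured by LC-MS/MS to follow parent loss and derive half-life.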

Data set [16] has as its system Liver. In words: Half life in mouse liver microsomes at 0.5 uM by LC-MS analysis. Format: ADME, Microsome. The essentials: (§4)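 Compound at 0.5 µM incubated with 1 mg/mL liver microsomal protein at 37 °C with shaking. […] Samples taken at 5, 10, 20, 30, 60 and 90 min and quenched with acetonitrile containing internal standard. After centrifugation, the supernatant was analysed by LC-MS/MS.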
(In general: Microsomes from liver hold many membrane-bound enzymes, among them those of drug oxidation.)

Data set [17] relates to Liver microsomes. In words: Metabolic stability of the compound in human liver microsomes at 0.5 uM up to 90 mins by LC-MS analysis. It is filed as ADME, Microsome.
The subject of data set [18] is Liver microsomes. The data set is described as follows: Half life in rat liver microsomes at 0.5 uM by LC-MS analysis. Format: ADME, Microsome. The essentials: as §4
For data set [19], the system named is Liver. In words: Metabolic stability of the compound in dog liver microsomes at 0.5 uM up to 90 mins by LC-MS analysis. Format: ADME, Canis lupus familiaris, Microsome. The essentials: as §4
Data set [20] deals with Liver. The data set is described as follows: Metabolic stability of the compound in dog liver microsomes at […] up to 90 mins by LC-MS analysis. Format: ADME, Canis lupus familiaris, Microsome. In a few lines:
as §3

Data set [21] deals with Liver. In words: Half life in mouse liver microsomes at […] by LC-MS analysis. It is filed as ADME, Microsome. The essentials: as §3
The subject of data set [22] is Liver microsomes. The data set is described as follows: Half life in rat liver microsomes at […] by LC-MS analysis. Format: ADME, Microsome. In a few lines:
as §3

SMILES strings stand for the structures. Active and inactive are the calls of the source. The calls are words filed in the database; no cut-off is given here.

The term IC50 denotes the midpoint of a concentration-inhibition curve. Low readings indicate inhibition by little substance, high ones a need for much substance.

On to `COc1cc(C(=O)c2c[nH]c(-c3ccc(Br)cc3)n2)cc(OC)c1OC`, for which, in the data set listed under Bos taurus [1], the inhibition result is “Dose-dependent effect”. The half-maximal inhibitory concentration (IC50) in the data set with A-375 is 30 nM; in the data set with DU-145 [2], 54 nM; in the data set on MDA-MB-435 [3] it was 79 nM; in the data set on PPC-1, 30 nM; in the data set with DU-145 [4], 50 nM; in the data set with MDA-MB-435 [5], 86 nM. The IC50 in data set [7] was 40 nM; with PC-3 [8], 40 nM; in the data set on PC-3 [9], 18 nM; in the data set with LNCaP, 30 nM; in the data set with PC-3 [10], 16 nM; in the data set on DU-145 [12], 49 nM. In addition, the results for the “Ratio IC50” value in the data set with PC-3 [6], in the data set on MDA-MB-435 [11] and in the data set on DU-145 [13] were 0.9, 0.9 and 1.1, respectively. Further, the inhibition entry in the data set listed under Bos taurus [14] is “Active”.

Turning to `COc1cc(C(=O)c2c[nH]c(-c3ccc(C)cc3)n2)cc(OC)c1OC`, the inhibition entry in the data set listed under Bos taurus [1] is “Dose-dependent effect”. The Stability result with Liver microsomes [15], in the data set with Liver microsomes [17] and with Liver [19] was “Stable” each time. The t1/2 came out at 12 min with Liver [16] and 20 min in the data set on Liver microsomes [18].

Take `COc1cc(C(=O)c2cn(C)c(-c3ccc(C)cc3)n2)cc(OC)c1OC`: the Stability result with Liver [20], in the data set with Liver microsomes [15] and in the data set on Liver microsomes [17] was “Stable” throughout. The inhibition entry in the data set filed under Bos taurus [1] was “Dose-dependent effect”. The IC50 with A-375 came to 30 nM; with DU-145 [2], 52 nM; in the data set on MDA-MB-435 [3] it was 67 nM; in the data set with PPC-1, 30 nM; in the data set with DU-145 [4] it was 30 nM; in the data set with MDA-MB-435 [5], 83 nM. Moreover, the IC50 in data set [7] was found to be 40 nM; with PC-3 [8], 40 nM; in the data set with PC-3 [9] it was 21 nM; in the data set on LNCaP, 30 nM; with PC-3 [10] it was 19 nM. Also, the t1/2 in the data set with Liver [21] is 5 min; in the data set on Liver microsomes [22], 10 min. The “Ratio IC50” value in the data set with PC-3 [6] was 0.9; in the data set with MDA-MB-435 [11] it was 0.8; in the data set on DU-145 [13], 1.
